B1: tRNA (parent)
chain: GUUCCGUUGGCGUAAUGGUAACGCGUCUCCCUCCUAAGGAGAAGACUGCGGGUUCGAGUCCCGUACGGAACG

Variants of: B1
Test: yeast fitness, log relative to wild type (ln ratio); higher = fitter; tRNA-Arg(CCU), competitive growth, 37 C, 1 M NaCl
Summary of the method: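 BY4742 cells without the chromosomal tRNA-Arg(CCU) gene carried a combinatorial variant library on a HIS3 centromeric plasmid, from two independent transformations. After 4 generations in SC-HIS at 30 °C, pools spent ~6.5 generations (~26.5 h) in SC-HIS 1M NaCl at 37 °C, giving three outputs per input, and 125 bp paired-end Illumina reads counted the variants. Fitness is the natural log of each genotype's generations over the wild type's, with generations taken as OD-scaled log2 output/input frequency weighted by inverse variance across replicates.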

Variant	yeast fitness (ln)
G1A U2C G6A C66U A70G C71U	-0.0113
G6A C27U A69G A70U	-0.243
A43C C66U A69G A70U C71U	-0.365
U2C G6U C46U C66A A70U C71U	-0.121
G6U A43C	-0.132
U2C A43C C66U C71U	-0.24
U2G G6U C27U A43C A70U C71U	-0.324
U2C G6U C27U C66U A69G A70G C71U	-0.288
G1A U2G G6U C27U C46U A69G A70U	-0.314
U2C G6A C27U A43C C46U C66U A69G A70U	-0.173
G1A G6U A43C A70U C71U	-0.303
U2G G6U A43C A69G A70G C71U	-0.28
G1A U2C G6U C27U A43C C46U C66U A69G A70G C71U	-0.316
A43C C46U A70U C71U	-0.131
G6A A43C A69G A70G C71U	-0.305
G1A A43C C46U A69G A70G	-0.104
G1A U2C G6A C27U C46U	-0.0428
G1A G6U C27U A43C C46U C66A A69G A70G C71U	-0.359
U2G C27U C46U C66A A70G	-0.0963
U2G G6A A43C C46U A70G	-0.148
G1A U2G A43C C66U A69G A70G C71U	-0.457

Variant	yeast fitness (ln)
G6U C27U A43C C46U C66A	-0.0176
A70U	0.00232
G6A C46U C66U A69G A70U	-0.202
C27U C46U A69G A70U C71U	-0.248
C27U A43C C46U C66A A69G A70U	-0.156
G1A U2C C27U A43C C46U A70G C71U	-0.012
U2C G6U C27U C66A A69G A70G C71U	-0.0793
G6A A43C C66U A70U C71U	-0.384
U2G A43C C66A A70G C71U	-0.237
G1A U2G A43C C66U A70G C71U	-0.22
U2C G6U A43C A69G A70U C71U	-0.4
G6A C66U A69G C71U	-0.085
A43C C46U A69G	0.00452
A43C C46U A70U	-0.00645
C66A A70U	-0.00405
G1A U2G G6U A69G C71U	-0.224
G6U C46U C66A A69G C71U	-0.0515
U2G A43C C46U C66A A69G C71U	-0.302
U2G G6A C27U C46U C66U C71U	-0.17
G1A A43C C46U A70U	-0.0611
G1A A43C C46U A70G	-0.166

Variant	yeast fitness (ln)
U2G G6A A43C C66U A70U	-0.0213
G1A U2G G6A C46U C66U A70U	-0.251
U2C G6U C27U A43C A69G C71U	-0.343
U2C G6A A43C C66U A70U	-0.06
G6A C66A A70U C71U	-0.241
U2C C46U C71U	-0.069
G1A U2G G6A	-0.0537
G1A A43C C46U C66A C71U	-0.139
U2C G6U C27U A43C C46U C66U A70U	-0.173
U2C C27U A43C C46U C66A A70U	-0.0988
U2C C27U A43C C46U C66A A70G	-0.0421
U2G G6U C46U C66A A70U C71U	-0.0156
G1A U2G G6U C46U C66A	-0.122
G1A G6A C46U C66U A70U C71U	-0.0831
U2C G6A C46U C71U	-0.0887
U2C G6U A43C C66U A70U	-0.194
G6A C46U C66U A70G C71U	-0.229
G1A G6U C46U A69G A70G C71U	-0.216
U2C C27U C46U C66U A70U	-0.0783
U2C G6U C27U A43C A70G	-0.18
G1A U2C A43C A69G A70U C71U	-0.29

Variant	yeast fitness (ln)
U2C C27U C66A C71U	-0.146
U2G G6U C27U A43C A70G C71U	-0.329
G1A C46U C66U A69G	-0.202
G6A C27U C66U A69G C71U	-0.594
G1A U2C C27U	-0.0512
G1A G6U C27U C66A A70G	-0.228
G6U C46U C66A A70G C71U	-0.15
G1A C27U C46U C66U A69G A70G C71U	-0.255
U2G C27U A43C A69G A70G	-0.238
U2C G6A A43C C46U C66U A70U C71U	-0.199
C46U A69G A70G	-0.0172
G1A U2C G6U C27U C66A A70G C71U	-0.0489
G1A U2G G6U C27U C46U A70G	-0.274
G1A U2G G6U C27U C46U A70U	-0.217
G1A U2G G6U C27U A43C C66A	-0.171
G1A U2G G6U C27U A43C C71U	-0.329
U2C G6U C27U C46U A70G C71U	-0.359
G6A C27U A43C C46U C66U A69G A70U C71U	-0.447
U2C G6U C27U A43C C66U	-0.0999
G6A A43C C46U C66U A69G A70U	-0.159

Source: the RNAGym collection of RNA variant scans (doi:10.1038/s41586-018-0170-7)
